Compound activity (PubChem)
IMP-1 inhibitor = IMP-1 metallo-beta-lactamase inhibitors, primary screen, biochemical, epi-absorbance readout, Pseudomonas aeruginosa enzyme. AID 1556, 2009. inhibition, % at 5.6 µM. purified IMP-1, nitrocefin hydrolysis, epi-absorbance fluorescence. hit rate 0.45% among 290,000;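 active means inhibition above the mean plus 3 SD of all compounds in the same screening run, cut at about 4.5% in these data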;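 further: 0% = IMP-1 with DMSO and 100% = DMSO wells lacking enzyme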
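system = purified recombinant IMP-1 beta-lactamase | amount = 0.2 nM IMP-1, as dispensed | medium = HEPES buffer pH 7.1 with ZnSO4 and Brij 35 | times = 25 °C, 15 min preincubation, 25 min reaction | detection = plate fluorescence quenching by hydrolysis product, ex 480/em 530 nm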
VIM-2 inh = VIM-2 metallo-beta-lactamase inhibitors, primary screen, biochemical, epi-absorbance readout, Pseudomonas aeruginosa enzyme; inhibition, % at 5.6 µM; AID 1527, 2009; hit rate 0.89% among 290,000; purified VIM-2, nitrocefin hydrolysis, epi-absorbance fluorescence;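 active means inhibition above the mean of all tested compounds plus 3 SD, cutoff set per screening run, cut at about 7.5% in these data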;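 further: red hydrolysis product quenches plate fluorescence so inhibitors raise well fluorescence; 0% = enzyme with DMSO and 100% = DMSO without enzyme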
dFosB act = activators of delta FosB homodimer, primary screen, biochemical, fluorescence polarization, TAMRA-CDK5 oligo, single point; purified delta FosB; percent of positive-control signal above neutral wells; activation, % at 25 µM; hit rate 0.99% among 340,000;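 active means mean activation above about 17%, with every replicate also reaching it, limit read from the data, passing the limit was not always enough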
Target sequence (P13346 whole entry, looked up): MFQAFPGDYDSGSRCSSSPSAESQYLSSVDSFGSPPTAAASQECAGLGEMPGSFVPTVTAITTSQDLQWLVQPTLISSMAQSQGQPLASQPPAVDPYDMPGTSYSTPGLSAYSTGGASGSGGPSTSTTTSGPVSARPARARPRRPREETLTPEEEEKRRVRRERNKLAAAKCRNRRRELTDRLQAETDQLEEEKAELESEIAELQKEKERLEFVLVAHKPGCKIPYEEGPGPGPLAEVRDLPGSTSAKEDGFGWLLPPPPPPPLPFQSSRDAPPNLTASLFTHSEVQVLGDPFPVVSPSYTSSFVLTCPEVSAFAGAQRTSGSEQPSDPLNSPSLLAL
HTR2A ag = mouse Htr2a agonists via beta-arrestin recruitment, primary screen, cell-based, luminescence | CHO-K1 mHTR2A beta-arrestin complementation; percent of 30 µM serotonin response | 5-hydroxytryptamine receptor 2A (Mus musculus), P35363 | hit rate 0.66% among 360,000 | activation, % at 7.6 µM;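 active means activation above a run cutoff, the mean activation of all tested compounds plus 3 SD, cut at about 14% in these data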;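 further: 0% = plate median of compound wells and 100% = 30 µM serotonin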
* hit, by the source's call; · = no result shown. Rows were chosen to be rich in hits. Some 2.5% of all compounds tested hit in one or more screens of this group.

SMILES | IMP-1 inhibitor | VIM-2 inh | dFosB act | HTR2A ag
Cc1ccc(N2CCCn3c2cc(C)c(C#N)c3=O)cc1Cl | -1.1 | 7.8* | -5.3 | -7.9
CC(=O)c1ccc(NC(=O)c2cccc(NC(=O)c3ccccc3)c2)cc1 | 7.2* | -1.0 | 6.0 | 1.2
COc1ccc(NS(=O)(=O)c2ccc3c(c2)[C@H]2C=CC[C@H]2[C@@H](c2ccc(C(=O)O)cc2)N3)cc1 | 21.7* | 2.1 | -7.9 | -2.0
Cc1cc(C)c2c3c(oc2n1)C(=O)N(c1cccc(Cl)c1)CC(=O)N3 | -1.5 | -1.0 | -6.9 | 2.8
COc1cc(/C=C2/C(=O)NN(c3ccc(F)cc3)C2=O)cc(Cl)c1O | -6.7 | -5.8 | 4.7 | 10.9
c1ccc(COc2cccc(CNCc3ccccn3)c2)cc1 | -4.0 | 8.2* | -9.0 | -4.2
Cc1ccc(NC(=O)Cc2ccc(-c3ccccc3)cc2)nc1 | 11.9* | 0.2 | -2.1 | 0.9
O=C(COc1ccc2ccc(=O)oc2c1)NCCN1CCOCC1 | · | · | · | 7.0
N#CCc1nnc2n1-c1ccccc1CCC2 | 11.9* | -2.2 | -0.1 | -1.1
O=C(/C=C/c1ccc(F)cc1)NC(=S)NNC(=O)c1cnccn1 | -3.1 | -1.1 | -13.6 | -2.1
CN(C)c1ccc(/C=C/c2cc[n+]([O-])cc2)cc1 | 6.4* | 2.1 | · | ·
CCc1nc2c(OCCc3cccc(OC)c3)cccn2c1N(C)C(=O)c1cccs1 | · | · | · | -2.1
Nc1nc(CN2CCN(Cc3ccccc3)CC2)nc(Nc2ccccc2)n1 | 1.0 | -1.8 | 2.5 | -6.2
CC(=O)Nc1ccccc1-c1ccc(C)o1 | -3.1 | -1.4 | 1.8 | 1.8
CCn1c(=O)c2cc(C(=O)NCCOC)sc2c2ccccc21 | -5.3 | 8.3* | -29.3 | -1.3
O=C(NC1CCCCCC1)C1CCCN(S(=O)(=O)c2cnc[nH]2)C1 (stereo not drawn) | -2.8 | -5.6 | -0.6 | 23.6*
Cc1ccc(-c2cc(C(=O)N/N=C/c3ccccc3O)n[nH]2)o1 | -1.2 | -2.1 | 51.3* | 1.0
C=C1c2cccc(O)c2C(O)=C2C(=O)[C@]3(O)C(O)=C(C(N)=O)C(=O)[C@@H](N(C)C)[C@@H]3[C@@H](O)[C@H]12 | 3.4 | 8.6* | -9.7 | 6.1
COC(=O)CSc1nc2nc(-c3cccs3)cc(C(F)(F)F)c2c(=O)[nH]1 | -0.4 | 11.9* | -8.9 | 3.0
CSc1nnc2c(n1)OC(C)=Nc1ccccc1-2 | -2.4 | 10.9* | -4.8 | -3.8
COc1cccc(-c2ccc(NC(=O)C3CCCN(Cc4ccco4)C3)cc2)c1 (stereo not drawn) | 0.3 | -0.1 | -15.2 | -9.0
COc1ccc(NC(=O)CCC(=O)c2cccs2)cc1S(=O)(=O)Nc1ccccc1Cl | 5.2* | -2.0 | 0.6 | -5.1
Cc1ccc(N2CSC3=C(C#N)C(c4cccs4)CC(=O)N3C2)cc1 (stereo not drawn) | 5.6* | 0.1 | -3.6 | 1.7
CC(=O)N1CCOc2ccc(S(=O)(=O)Nc3ccc(Cl)cn3)cc21 | 21.8* | -1.8 | 0.8 | -1.6
CCCCN(C)CCNC(=O)c1cc2c(=O)[nH]c3ccccc3c2n1C | -2.9 | 8.6* | -15.5 | -7.6
SMILES | IMP-1 inhibitor | VIM-2 inh | dFosB act | HTR2A ag
COc1ccc2c(c1)c(=O)oc1cc3occ(C(C)(C)C)c3cc12 | 22.0* | 1.1 | -4.6 | 6.0
CN(CC1CCCO1)S(=O)(=O)c1ccc(C(=O)Nc2ccc(S(N)(=O)=O)cc2)cc1 (stereo not drawn) | 4.8* | 2.2 | -5.9 | -9.2
O=C(c1ccc(COc2ccccc2Br)cc1)N1CCCCCC1 | -0.5 | 0.4 | -5.1 | -3.6
Cc1ccc(NC(=O)C2CCC(=O)N2C(=O)OCc2ccccc2)cc1 (stereo not drawn) | -3.3 | -3.5 | -5.5 | -5.7
C=CCOc1ccc(C2C(C(=O)c3ccco3)=C(O)C(=O)N2c2nnc(C)s2)cc1 (stereo not drawn) | 5.2* | 3.7 | -12.7 | 5.0
Cc1ccccc1NC(=S)NCCSc1ccc(Cl)cc1 | 49.8* | -2.8 | -9.0 | -7.0
CC(=O)N(CCC1(C(C)C)CCOC(C)(C)C1)C(C)c1cccs1 (stereo not drawn) | -2.8 | -2.5 | 3.3 | -6.6
CC(C)(C)OC(=O)NCCCC[C@@H](C(=O)N1CCN(C(=O)OC(C)(C)C)CC1)n1cc(CCC(=O)O)nn1 | 0.2 | -0.7 | -3.3 | -6.4
COc1cc(/C=C2\CCCc3c2nc2ccccc2c3C(=O)O)cc(Br)c1O | -2.5 | 1.6 | 1.5 | 3.3
CC1(C)CC(=O)C=C(NNC(=O)c2ccccc2O)C1 | -1.5 | -2.6 | 3.8 | 3.7
CC1CCN(Cc2nnnn2CCCC(=O)N(C)C2CCOC2)CC1 (stereo not drawn) | -0.7 | -1.2 | 10.3 | 2.6
C[C@@]12C(=O)Nc3cc(Cl)ccc3C(=O)N1[C@H]1c3cc(Br)ccc3OC[C@@H]1[C@@H]2c1ccccc1 | · | · | 7.9 | -3.2
COc1ccc2oc(C(=O)c3ccccc3)c(NC(=O)CN3CCN(C)CC3)c2c1 | -2.4 | 9.2* | -4.5 | 1.4
COc1ccccc1C(CNC(=O)c1cc(S(=O)(=O)N2CCOCC2)ccc1C)N1CCCC1 (stereo not drawn) | · | · | -3.9 | -1.3
Nc1cc2ccncc2c2ccccc12 | -2.1 | 2.2 | 23.4* | 2.8
Cc1ncc([N+](=O)[O-])n1CCOC(=O)c1cc(Cl)cc(Cl)c1N | -2.2 | 9.4* | -8.8 | 3.7
CCOCCCNC(=O)C1(O)c2cc(Br)ccc2NC(=O)N1c1ccc(OCC)cc1 (stereo not drawn) | -1.0 | -1.8 | 1.8 | -4.9
Oc1ccc(F)c(CN2CCN(c3ncc(Cc4ccccc4)cn3)CC2)c1 | · | · | · | -6.4
CC(OC(=O)c1ccc2c(c1)NC(=O)CS2)C(=O)c1ccc(F)cc1 (stereo not drawn) | · | · | -10.4 | -1.6
Cc1nnn(-c2nonc2N)c1C(=O)N/N=C/c1ccccc1O | -3.6 | -2.1 | 104.0* | -0.7
CSCC[C@H](NC(=O)C1CCN(S(=O)(=O)c2ccc(C)cc2)CC1)C(=O)NCc1ccco1 | 5.9* | -2.0 | -11.9 | 5.1
Cc1cccn2c(=O)c3cc(C(=O)NCc4ccco4)c(=N)n(C4CCCC4)c3nc12 | -3.7 | 8.2* | 1.2 | -3.4
CSc1nc(NCC(C)C)c2c3c(sc2n1)CN(C)CC3 | -0.3 | 8.4* | -10.2 | -5.9
CSCCC(C(=O)NC1CCCC1)n1c(-c2ccncc2)nc2ccccc21 (stereo not drawn) | · | · | · | -3.7
Cc1ccccc1C(=O)NC1CCN(C(=O)NC2CCCCC2)CC1 | -2.4 | 0.2 | -4.9 | 3.1
SMILES | IMP-1 inhibitor | VIM-2 inh | dFosB act | HTR2A ag
Cc1cc(C)n(CC(=O)n2c3ccccc3c3ccccc32)n1 | -1.4 | 1.4 | 14.0 | 0.5
O=C(OCC(=O)N1CCN(C(=O)c2ccco2)CC1)c1cc(-c2ccc(F)cc2)nc2ccccc12 | -3.2 | -5.0 | -22.0 | -3.7
Cc1ccc(Nc2nc(NCCO)c3ccccc3n2)cc1C | -2.4 | 3.4 | 32.1* | -2.0
COC(=O)c1ccc(NC(=O)C2CCCN(S(=O)(=O)c3cnc[nH]3)C2)cc1 (stereo not drawn) | -2.8 | 2.6 | -3.6 | 17.4*
Cc1cc2c(c(=O)n1CC1CCCO1)C(c1ccc3c(c1)OCO3)C(C#N)=C(N)O2 (stereo not drawn) | -2.9 | -2.6 | -4.4 | -0.1
Cc1cc(Nc2ccccc2)nc(NCc2ccccc2)n1 | -4.8 | -0.3 | 4.2 | -3.9
CNC(=O)c1c(C)[nH]c(=S)c(C#N)c1-c1ccco1 | 17.9* | 0.6 | -6.5 | 6.8
CCOP(=O)(O)c1ccccc1OCCOCCOc1ccccc1P(=O)(O)OCC | -2.2 | -2.3 | -4.2 | 1.9
